Key:
[1] = melting temperature; fluorescence melt of hairpins on a sequencing array, two-state fit, raised by 9.35 °C to match UV melts; conditions: sodium 0.088 M
Method in brief: (§1)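 On a sequenced MiSeq flow cell, library hairpins with annealed Cy3 and quencher oligos were imaged for Cy3 fluorescence in 2.5 °C steps up to 60 °C, in 50 mM Na-HEPES pH 8.0, 25 mM NaCl. Normalisation used pre-quench Cy3 and control constructs. Bootstrapped two-state fits gave melting temperature and folding enthalpy, combined by inverse variance across four replicates and with fitted temperatures raised by 9.35 °C to match UV melts.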

[2] = folding enthalpy; higher = less favourable; fluorescence melt of hairpins on a sequencing array, two-state fit; conditions: sodium 0.088 M
Method in brief: as §1

Row | Sequence | Tm [1] [°C] | folding enthalpy [2] [kcal/mol]
1 | GTTTATCGAAAGATCAAC (((.(((....))).))) | 34.6 | -22.1
2 | GTTTCACGAAAGTGTAAC (((.(((....))).))) | 44.7 | -24.6
3 | GTTTCAGGAAACCGAAAC (((((.(....).))))) | 37.4 | -30
4 | GTTTCCGAAAGGAAAAC ((((((....))).))) | 45.1 | -16.1
5 | GTTTCCGAAAGGAAAC ((((((....)))))) | 67.8 | -41.3
6 | GTTTCCGAAAGGACAAC ((((((....))).))) | 39.6 | -16.6
7 | GTTTCCGAAAGGAGAAC ((((((....))).))) | 34.7 | -16.5
8 | GTTTCCGAAAGGATAAC ((((((....))).))) | 37.6 | -19.8
9 | GTTTCGACGAAAGTCAAC (((..(((....)))))) | 22.9 | -9.58
10 | GTTTCGGGAAACCAAAAC ((((.((....)).)))) | 35.1 | -19.6
11 | GTTTCGGGAAACCGGAAC (((.(((....))).))) | 49.6 | -35.2
12 | GTTTCGGGAAACTGAAGC (.(((.(....).))).) | 37.9 | -11.2
13 | GTTTGACGAAAGTCGAAC (((.(((....))).))) | 57.8 | -35
14 | GTTTGAGGAAACCCAAAC (((((.(....).))))) | 36.8 | -30.3
15 | GTTTGAGGAAACTCAGAC ((.((((....)))).)) | 39 | -23.4
16 | GTTTGAGGAAACTTAGAC ((.(.((....)).).)) | 32.3 | -13.5
17 | GTTTGCACGAAAGTGAAC (((..(((....)))))) | 31.2 | -13.9
18 | GTTTGCCGAAAGGCCAAC (((.(((....))).))) | 41.5 | -20.9
19 | GTTTGCGAAAGCAATAAC ((((((....)))..))) | 34.5 | -12.6
20 | GTTTGCGAAAGCAGAAC ((((((....))).))) | 44.5 | -13.7
21 | GTTTGCGAAAGCATCAAC ((((((....)))..))) | 27.2 | -8.63
22 | GTTTGCGAAAGCATTAAC ((((((....)))..))) | 27.3 | -12.2
23 | GTTTGGCGAAAGCCCAAC (((.(((....))).))) | 39.1 | -19.1
24 | GTTTGGGGAAACCCAGAC ((.((((....)))).)) | 44.8 | -26.4

Row | Sequence | Tm [1] [°C] | folding enthalpy [2] [kcal/mol]
25 | GTTTGGGGAAACTCAAAC (((((.(....).))))) | 43.9 | -31.7
26 | GTTTGGGGAAACTCGAAC (((.(.(....).).))) | 30.8 | -17.6
27 | GTTTGTCGAAAGACGAAC (((.(((....))).))) | 53.1 | -39
28 | GTTTGTGGAAACACAAAC (((((((....))))))) | 58.4 | -46.4
29 | GTTTGTGGAAACGCAAAC (((((.(....).))))) | 48.4 | -36.2
30 | GTTTTAACGAAAGTTAAC (((..(((....)))))) | 27 | -14.7
31 | GTTTTATCGAAAGATAAC (((..(((....)))))) | 29.8 | -11.4
32 | GTTTTCCCGAAAGGGAAC (((..(((....)))))) | 36.5 | -10.7
33 | GTTTTCGAAAGAAACAAC ((((((....)))..))) | 26.6 | -11.7
34 | GTTTTCGAAAGAACAAC ((((((....))).))) | 30.5 | -12.2
35 | GTTTTCGAAAGAATAAC ((((((....))).))) | 31.2 | -12.9
36 | GTTTTCGCGAAAGCGAAC (((..(((....)))))) | 40.1 | -8.54
37 | GTTTTCGGAAACGAAAGC (.(((((....))))).) | 44.4 | -25.9
38 | GTTTTGCCGAAAGGCAAC (((..(((....)))))) | 36 | -8.44
39 | GTTTTGCGAAAGCAAAC (((.(((....)))))) | 46.1 | -13.8
40 | GTTTTGGAAACAAAAC ((((((....)))))) | 49.3 | -31.6
41 | GTTTTGGGAAACCAAAAC (((((((....))))))) | 57.5 | -43.5
42 | GTTTTTCCGAAAGGAAAC (((..(((....)))))) | 35.1 | -13.4
43 | GTTTTTGGAAACAAGAAC (((.(((....))).))) | 32.7 | -19.6
44 | TAAGCGAAAGCTTA (((((....))))) | 54.5 | -15
45 | TACTGGAAACAGTA (((((....))))) | 36.8 | -15.8
46 | TAGGTGAAAACCTA (((((....))))) | 41.1 | -15.4
47 | TCAATGAAAATTGA (((((....))))) | 25 | -9.78
48 | TCAGGGAAACCTGA (((((....))))) | 41.8 | -22.8

Row | Sequence | Tm [1] [°C] | folding enthalpy [2] [kcal/mol]
49 | TCCAAGAAATTGGA (((((....))))) | 31.2 | -10.5
50 | TCCATGAAAATGGA (((((....))))) | 42.2 | -17.1
51 | TCCCTGAAAAGGGA (((((....))))) | 48.3 | -15.6
52 | TCGGGGAAACCCGA (((((....))))) | 53.3 | -22.8
53 | TGACAGAAATGTCA (((((....))))) | 42.1 | -20.1
54 | TGAGCGAAAGCTCA (((((....))))) | 67.6 | -12.8
55 | TGATTGAAAAATCA (((((....))))) | 27.4 | -10.1
56 | TGCCAGAAATGGCA (((((....))))) | 55.1 | -16.5
57 | TGCGAGAAATCGCA (((((....))))) | 54.3 | -18.2
58 | TGCTAGAAATAGCA (((((....))))) | 41.2 | -14.6
59 | TGGAGGAAACTCCA (((((....))))) | 46 | -17.4
60 | TGGCTGAAAAGCCA (((((....))))) | 57.9 | -18.4
61 | TGGGGGAAACCCCA (((((....))))) | 53.5 | -17.2
62 | TGGTTGAAAAACCA (((((....))))) | 47 | -15.1
63 | TGTACGAAAGTACA (((((....))))) | 54.7 | -14.6
64 | TTAACGAAAGTTAA (((((....))))) | 41.1 | -14
65 | TTCCAGAAATGGAA (((((....))))) | 31 | -9.36
66 | TTCCGGAAACGGAA (((((....))))) | 48.7 | -18.6
67 | TTCGAGAAATCGAA (((((....))))) | 37.9 | -12.4
68 | TTGCTGAAAAGCAA (((((....))))) | 49.2 | -16.2
69 | TTGTTGAAAAACAA (((((....))))) | 30.7 | -11.4
70 | TTTCGGAAACGAAA (((((....))))) | 40.6 | -18.3
71 | TTTGCGAAAGCAAA (((((....))))) | 54.3 | -17.4
72 | TTTTGGAAACAAAA (((((....))))) | 27.4 | -9.86

Reference: the array DNA melting data of Ke et al. (doi:10.1101/2024.01.08.574731)
